Results reported in BindingDB's records for doi:10.1016/j.ejmech.2020.112062 (Mansoura University, 2020).

Molecular target: Transcription factor p65 (Human, UniProt Q04206)
Experiment: Inhibition of NFkappaB p65 in human RPMI-8226 cells incubated for 2 hrs by ELISA
Procedure, shortened: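 Target levels measured by ELISA kits in RPMI-8226 cells. Cells were seeded and grown 24 h at 37 °C, then exposed 72 h to a semi-log series of concentrations. Sample was incubated 2 h at 37 °C, followed by detection reagents A and B (1 h each), TMB substrate and stop solution, with OD read at 450 nm. IC50 was taken from sigmoidal dose-response nonlinear regression of % activity.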

Sequence of Transcription factor p65 (Q04206 whole entry): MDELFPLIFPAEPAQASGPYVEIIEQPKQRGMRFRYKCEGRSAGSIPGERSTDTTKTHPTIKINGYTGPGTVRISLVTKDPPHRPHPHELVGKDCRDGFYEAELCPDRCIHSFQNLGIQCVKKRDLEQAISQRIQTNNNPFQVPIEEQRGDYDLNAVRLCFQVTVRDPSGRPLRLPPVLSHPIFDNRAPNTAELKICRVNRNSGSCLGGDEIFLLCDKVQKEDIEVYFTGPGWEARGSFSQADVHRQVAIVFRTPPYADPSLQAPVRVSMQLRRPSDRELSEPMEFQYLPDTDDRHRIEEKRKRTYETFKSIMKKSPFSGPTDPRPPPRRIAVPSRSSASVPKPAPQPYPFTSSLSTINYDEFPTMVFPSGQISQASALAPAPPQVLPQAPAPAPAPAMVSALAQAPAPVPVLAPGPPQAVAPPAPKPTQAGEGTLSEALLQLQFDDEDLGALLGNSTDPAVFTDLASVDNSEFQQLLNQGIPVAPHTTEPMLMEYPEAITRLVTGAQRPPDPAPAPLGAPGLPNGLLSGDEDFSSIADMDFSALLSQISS

IC50 [µM] | SMILES
0.055 | COc1cc2ncnc(Nc3ccc(F)c(Cl)c3)c2cc1OCCCN1CCOCC1 [ZD1839]
0.134 | COc1ccc(/C=C/C(=O)c2nnn(-c3ccc(Cl)cc3)c2C)cc1OC
